From PubChem
The list is not random: actives were taken first. Their share in the collection is about 2.3%.
SKN-1 inh: suppressors of acrylamide-induced Pgst-4::GFP reporter in worms, primary screen, SKN-1 inhibitor project, whole organism, uHTS, GFP/RFP fluorescence ratio, strain VP596; inhibition, % at 21.8 µM; actives 0.49% (n = 360,000); C. elegans VP596 Pgst-4::GFP/RFP ratio, 24 h; AID 624304, 2012;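 active means interference check ratio from 0.5 to 1.5 plus GFP to RFP signal ratio inhibition reaching or exceeding a fixed threshold, cut at about 30% in these data, passing the limit was not always enough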
ATG4B inhibitor: ATG4B protease inhibitors, primary screen, biochemical, fluorescence, uHTS; Cysteine protease ATG4B (Homo sapiens), Q9Y4P1; ATG4B cleavage of LC3-PLA2, NBD-HPC fluorescence, 1 h; inhibition, % at 8.33 µM; actives 0.51% (n = 340,000); AID 504462, 2011; in the data active means inhibition above about 40%
Target sequence (Q9Y4P1 whole entry, looked up): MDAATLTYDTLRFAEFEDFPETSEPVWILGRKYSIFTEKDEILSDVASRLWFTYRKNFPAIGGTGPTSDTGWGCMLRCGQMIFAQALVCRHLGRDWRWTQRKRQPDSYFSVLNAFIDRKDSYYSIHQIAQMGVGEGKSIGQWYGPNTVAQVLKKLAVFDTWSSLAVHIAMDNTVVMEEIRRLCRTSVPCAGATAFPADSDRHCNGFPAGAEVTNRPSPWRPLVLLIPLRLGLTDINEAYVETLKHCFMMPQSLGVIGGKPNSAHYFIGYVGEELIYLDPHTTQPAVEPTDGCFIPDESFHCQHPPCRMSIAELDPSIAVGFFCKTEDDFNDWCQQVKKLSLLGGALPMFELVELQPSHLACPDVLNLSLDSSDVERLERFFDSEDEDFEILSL
MPTP block: mitochondrial permeability transition pore inhibitors, primary screen, biochemical, isolated mouse mitochondria, absorbance | Ca2+ swelling absorbance, 30 min | inhibition, % at 10 µM | actives 1.4% (n = 360,000) | AID 602449, 2012;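 active means inhibition of 50% or more, scaled per plate between neutral and stimulator controls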;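 further: 0% = DMSO wells given calcium and 100% = 1 mM EGTA wells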
MT1-MMP act inh: blockers of MT1-MMP proenzyme processing, primary screen, HT1080 RFP-PRO-GFP cells, GFP/RFP fluorescence; GFP/RFP ratio change, % at 20 µM; Matrix metalloproteinase-14 (Homo sapiens), P50281; actives 0.061% (n = 360,000); AID 651647, 2012; GFP/RFP ratio fluorescence, overnight; percent of plate control window, DMSO zero;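 active means GFP/RFP ratio change of at least 30% with cell ATP level not reduced by more than half and red fluorescence within 50% of control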
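Read-out: GFP/RFP fluorescence ratio; Test system: RFP-PRO-GFP reporter HT1080 cells; Compound dosing: single-point 20 µM compound, 1% DMSO; Times: overnight compound exposure at 37 °C.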
MPTP counter: fluorescence retest of MPTP screen hits in isolated mitochondria, single concentration. actives 78% (n = 5,000). shares compounds with MPTP block. inhibition, % at 10 µM. AID 624504, 2012. membrane potential, Rhodamine 123 fluorescence; in the data active means inhibition above about 22%;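 further: 0% = DMSO vehicle and 100% = positive control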
MPTP abs DR: mitochondrial permeability transition pore inhibitors, dose response, biochemical, absorbance, uHTS hits | isolated mitochondria swelling | IC50, µM | shares compounds with MPTP block | AID 651561, 2012 | actives 58% (n = 780); in the data active means IC50 below about 20 µM
MPTP counter DR: fluorescent counter-screen in isolated mitochondria, dose response, counter-screen for MPTP inhibitor project, biochemical, fluorescence, uHTS hits; shares compounds with MPTP block; isolated mitochondria counterscreen, fluorescence read-out; IC50, µM; actives 49% (n = 780); in the data active means IC50 below about 80 µM
Starred values were filed as active, the others as inactive; i = inactive; / = no result shown; ! = not confirmed by another sample.

SMILES	SKN-1 inh	ATG4B inhibitor	MPTP block	MT1-MMP act inh	MPTP counter	others
CCOC(=O)c1cnc2ccc(OC)cc2c1NCc1ccccc1	12	-11	2	-9	/
CCOC(=O)c1c(C)[nH]c(O)c1C=Nc1ccc(Cl)cc1	32	-7	2	-34	/
c1ccc(-c2cc3ccccc3cn2)cc1	18	-5	-1	0	/
O=C(NCc1ccncc1)Nc1cccc(Cl)c1	6	1	3	-1	/
CC(=O)c1ccc(N2CCN(C(=S)Nc3ccc(Cl)c(Cl)c3)CC2)cc1	-2	-4	94*	0	77*
N#C/C(=C\Nc1ccccc1O)c1nc2ccccc2o1	0	20	77*	-3	78*
CCCCOc1ccc(C(=O)OC2CC(C)N(C)CC2C)cc1 (stereo unspecified)	42*	-8	83*	0	-6	MPTP abs DR=9.7*;MPTP counter DR=74*
CC(=O)c1c(C)[nH]c(C(=O)COC(=O)Cc2ccccc2F)c1C	4	-1	2	-1	/
CCn1cc(C(=O)OCC(=O)N(C)Cc2ccccc2)c(=O)c2ccc(C)nc21	-5	-2	6	0	/
O=C(Nc1cccc(-c2nc3cccnc3s2)c1)c1ccco1	10	-15	0	3	/
CSc1ccc2c(c1)C(N1CCN(C)CC1)Cc1ccccc1S2 (stereo unspecified)	11	8	104*!	-5	-17
S=C(NCCc1ccc(Cl)cc1)NC1CCCCC1	23	32	34	-1	/
N#Cc1c(NCCN)nc(-c2ccco2)c2c1CCCC2	2	-3	92*	2	-2	MPTP abs DR=13*;MPTP counter DR=>80
Cc1c(C(=O)N(C)Cc2ccc(F)cc2)sc(=O)n1Cc1ccccc1C#N	3	/	-1	5	/
c1ccc2c(c1)ncn2CCCCOc1ccc2c(c1)CCC2	15	1	88*	1	96*
O=C(Nc1ccc2c(c1)CCC2)C1CCN(c2c3c(nc4ncnn24)CCC3)CC1	21	-12	4	-7	/
COc1ccccc1C1CCN(c2cc(O)ccc2[N+](=O)[O-])CC1	-5	10	86*	10	78*
O=C(CSC1=NCCS1)Nc1ccnc2ccccc12	1	-19	68*	-11	74*
S=C(Nc1cccc(Br)c1)c1ccccc1	22	2	53*	3	71*
Cc1ccc(C(=O)NNC(=S)NC(=O)c2ccc(Cl)cc2Cl)cc1	-1	4	88*	7	8
O=C(Cc1ccc([N+](=O)[O-])cc1)Nc1cccc(C(F)(F)F)c1	2	-5	81*	5	82*
CCCc1c(C(=O)N/N=C/c2ccc(OCc3ccccc3)c(OC)c2)nnn1-c1nonc1N	15	4	0	-1	/
CN(C)CCCNC(=O)c1cccc(-c2cnc3cccnn23)c1	20	/	1	5	/
C(=C\c1ccccn1)/c1ccccn1	16	3	-1	0	/
O=C1NC(=S)SC1=Cc1ccc(F)cc1	0	4	82*	8	85*
SMILES	SKN-1 inh	ATG4B inhibitor	MPTP block	MT1-MMP act inh	MPTP counter	others
Oc1ccc(Br)cc1-c1cc(-c2ccccc2F)[nH]n1	-9	4	63*	6	58*
NC(=S)n1[nH]c(-c2ccc([N+](=O)[O-])cc2)c(N=Nc2ccccc2[N+](=O)[O-])c1=O	6	2	44	9	/
Cc1ccc(/C([O-])=C(/C(=S)Nc2ccc(SC(F)F)cc2)[n+]2ccccc2)cc1[N+](=O)[O-]	7	-8	64*	-6	80*
Fc1ccc(NC(=S)NCCc2ccccc2)c(F)c1F	12	20	77*	0	92*
O=C(COC(=O)c1cc2ccccc2oc1=O)Nc1ccc(F)cc1F	4	-1	0	2	/
COc1cc(CCN=Cc2cc(Cl)cc(Cl)c2O)c([N+](=O)[O-])cc1OC	6	/	-1	4	/
CCOc1ccc(C2C=C(c3ccc(C)cc3)Nc3nnnn32)cc1 (stereo unspecified)	-26	-5	73*	-200	26*
CC(C)(C)S(=O)(=O)/C(C#N)=N/Nc1ccc(Cl)cc1	4	1	92*	-10	87*
Cc1ccc(N2C(=O)c3ccccc3C2C(=O)c2cc(C)ccc2O)cc1 (stereo unspecified)	2	-5	67*	0	71*
CC(C)(C)OC(=O)NCCCCCc1nnc(SCC(=O)Nc2cccc(Cl)c2)o1	-5	-5	74*	3	57*
S=C(Nc1cccc(Cl)c1)NC1CCCCC1	-5	14	99*	3	108*
O=C(CN1c2ccccc2Sc2ccccc21)NNC(=S)Nc1ccc(Cl)cc1	21	33	63*	4	51*
O=C(Nc1ccc(OCC(F)(F)C(F)F)c(C(F)(F)F)c1)c1ccccc1O	4	17	106*	-29	77*
Cn1cc(CNCc2cn(C)nc2-c2ccc(C3CCCCC3)cc2)cn1	-9	-10	92*	-4	-6	MPTP abs DR=8.8*;MPTP counter DR=71*
Nc1nc(NC(=O)c2ccc(Cl)cc2)nn1-c1ccccc1	6	-1	81*	0	35*
Cc1onc(-c2c(Cl)cccc2Cl)c1C(=O)NCc1ccco1	0	-3	72*	0	4	MPTP abs DR=i;MPTP counter DR=>80
O=C(COc1ncnc2ccccc12)Nc1ccc(Cl)c([N+](=O)[O-])c1	3	-11	5	7	/
COc1ccc(NS(=O)(=O)c2ccc3oc(SCc4ccc(F)cc4)nc3c2)cc1	4	-4	60*	0	50*
O=C(COc1ccc(Cl)cc1)Nc1ccc2c(c1)C(=O)NC2=O	8	-8	2	2	/
N=c1c(-c2nc3ccccc3[nH]2)cc(C(=O)c2cccs2)nn1-c1ccccc1	-17	-7	91*	-31	39*
